Source: ChEMBL document CHEMBL4387708, “Enhancement of Benzothiazoles as Pteridine Reductase-1 Inhibitors for the Treatment of Trypanosomatidic Infections” (J Med Chem, 2019)
pIC50: −log10 of the molar value.

Tests used:
[1] = Inhibition of N-terminal His-tagged Trypanosoma brucei pteridine reductase 1 using di-hydrobiopterine as substrate measured at 1 min interval for 50 mins in presence of NADPH
In short: (§1)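 Photometric PTR1 assay with NADPH and dihydrobiopterin substrate. H₄B formation is coupled non-enzymatically to cytochrome c reduction, read as signal increase at 550 nm.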

[2] = tested on: Leishmania infantum; experiment: Growth inhibition of luciferase expressing Leishmania infantum axenic amastigotes infected in human THP1 cells at 10 uM measured after 72 hrs by steady-glo luminescence assay relative to control; assay type: organism-based; details: for growth inhibition (GI): leishmania infantum, 72 h, 10 µM
[3] = target: Cytochrome P450 2C9 (Homo sapiens, UniProt P11712); experiment: Inhibition of human CYP2C9 expressed in baculovirus infected insect cells using beetle D-luciferin as substrate preincubated for 30 mins followed by NADPH addition and measured after 30 mins by CYP450-Glo assay
Sequence of Cytochrome P450 2C9 (P11712 whole entry): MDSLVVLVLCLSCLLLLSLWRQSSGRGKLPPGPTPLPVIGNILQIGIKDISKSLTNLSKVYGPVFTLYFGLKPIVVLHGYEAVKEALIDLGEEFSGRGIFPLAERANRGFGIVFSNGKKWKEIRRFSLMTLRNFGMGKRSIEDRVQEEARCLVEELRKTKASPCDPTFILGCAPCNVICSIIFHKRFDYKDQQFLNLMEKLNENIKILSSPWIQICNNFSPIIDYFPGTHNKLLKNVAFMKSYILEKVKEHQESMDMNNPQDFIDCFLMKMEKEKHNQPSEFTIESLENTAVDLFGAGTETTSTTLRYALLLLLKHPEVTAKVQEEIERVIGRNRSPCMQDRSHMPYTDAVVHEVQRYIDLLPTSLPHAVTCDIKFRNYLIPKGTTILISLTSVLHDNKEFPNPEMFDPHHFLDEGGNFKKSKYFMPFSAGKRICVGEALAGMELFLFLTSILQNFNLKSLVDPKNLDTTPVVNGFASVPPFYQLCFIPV

[4] = tested on: Trypanosoma cruzi; experiment: Growth inhibition of trypomastigote form of Trypanosoma cruzi Y infected in human U2OS cells at 50 uM measured after 72 hrs by DRAQ5 DNA dye based confocal microscopic analysis relative to control; assay type: organism-based; details: for inhibition at 50 µM: Trypanosoma cruzi, Y, U2OS, read-out: GI; for growth inhibition (GI): trypanosoma cruzi, 50 µM
[5] = target: T1, Pteridine reductase 1 (Leishmania major, UniProt Q01782); experiment: Inhibition of Leishmania major pteridine reductase 1 using di-hydrobiopterine as substrate in presence of NADPH; details: read-out: IC50; in short: as §1
T1 sequence (Q01782 whole entry): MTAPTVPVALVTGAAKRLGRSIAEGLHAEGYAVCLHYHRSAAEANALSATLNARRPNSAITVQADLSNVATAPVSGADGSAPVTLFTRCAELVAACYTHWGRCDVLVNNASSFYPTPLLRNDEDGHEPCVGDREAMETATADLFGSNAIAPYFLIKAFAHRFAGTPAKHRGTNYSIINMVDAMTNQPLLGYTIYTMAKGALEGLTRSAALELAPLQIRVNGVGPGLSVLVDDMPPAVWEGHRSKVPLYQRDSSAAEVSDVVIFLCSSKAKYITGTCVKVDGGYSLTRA

[6] = Cytotoxicity against human U2OS cells assessed as reduction in cell number; assay type: cell-based
[7] = target: Cytochrome P450 2D6 (Homo sapiens, UniProt P10635); experiment: Inhibition of human CYP2D6 expressed in baculovirus infected insect cells using beetle D-luciferin as substrate preincubated for 30 mins followed by NADPH addition and measured after 30 mins by CYP450-Glo assay
Sequence of Cytochrome P450 2D6 (P10635 whole entry): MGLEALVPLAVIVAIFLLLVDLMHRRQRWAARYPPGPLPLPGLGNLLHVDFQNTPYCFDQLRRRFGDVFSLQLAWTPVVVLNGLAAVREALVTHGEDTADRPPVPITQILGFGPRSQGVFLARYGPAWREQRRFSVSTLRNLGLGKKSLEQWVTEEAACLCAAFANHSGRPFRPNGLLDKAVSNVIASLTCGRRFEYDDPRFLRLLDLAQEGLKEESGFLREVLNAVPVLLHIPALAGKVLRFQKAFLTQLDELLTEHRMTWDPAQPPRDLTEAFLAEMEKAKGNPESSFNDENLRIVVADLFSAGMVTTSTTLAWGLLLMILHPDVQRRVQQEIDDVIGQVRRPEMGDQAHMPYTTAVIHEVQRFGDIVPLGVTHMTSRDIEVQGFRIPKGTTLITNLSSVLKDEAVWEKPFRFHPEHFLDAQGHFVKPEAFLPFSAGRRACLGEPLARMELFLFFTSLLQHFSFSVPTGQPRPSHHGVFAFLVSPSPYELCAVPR

[8] = target: T2, Cytochrome P450 1A2 (Homo sapiens, UniProt P05177); experiment: Inhibition of human CYP1A2 expressed in baculovirus infected insect cells using beetle D-luciferin as substrate preincubated for 30 mins followed by NADPH addition and measured after 30 mins by CYP450-Glo assay
T2 sequence (P05177 whole entry): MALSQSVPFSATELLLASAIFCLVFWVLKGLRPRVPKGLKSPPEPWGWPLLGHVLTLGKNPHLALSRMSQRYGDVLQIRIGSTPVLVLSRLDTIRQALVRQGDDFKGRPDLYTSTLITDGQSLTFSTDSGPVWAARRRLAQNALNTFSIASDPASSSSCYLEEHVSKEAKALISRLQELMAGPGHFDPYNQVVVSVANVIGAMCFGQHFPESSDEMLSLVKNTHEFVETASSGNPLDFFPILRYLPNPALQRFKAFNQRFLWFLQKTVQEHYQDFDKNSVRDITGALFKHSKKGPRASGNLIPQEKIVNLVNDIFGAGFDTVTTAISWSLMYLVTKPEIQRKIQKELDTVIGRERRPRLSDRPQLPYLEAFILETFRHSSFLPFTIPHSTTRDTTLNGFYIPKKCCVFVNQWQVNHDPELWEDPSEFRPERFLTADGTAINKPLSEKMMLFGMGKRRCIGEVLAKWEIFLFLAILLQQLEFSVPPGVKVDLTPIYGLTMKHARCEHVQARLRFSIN

[9] = target: T3, Pteridine reductase 1 (Leishmania major) (UniProt Q01782); experiment: Inhibition of Leishmania major pteridine reductase 1 at 50 uM using di-hydrobiopterine as substrate in presence of NADPH relative to control; in short: as §1
T3 sequence (whole entry): T1 sequence (Q01782 whole entry)

[10] = tested on: Trypanosoma brucei; experiment: Growth inhibition of Trypanosoma brucei bloodstream forms at 10 uM measured after 72 hrs by resazurin-based fluorescence assay relative to control; assay type: organism-based; details: Trypanosoma brucei, read-out: GI
[11] = target: Cytochrome P450 3A4 (Homo sapiens, UniProt P08684); experiment: Inhibition of human CYP3A4 expressed in baculovirus infected insect cells using beetle D-luciferin as substrate preincubated for 30 mins followed by NADPH addition and measured after 30 mins by CYP450-Glo assay
Sequence of Cytochrome P450 3A4 (P08684 whole entry): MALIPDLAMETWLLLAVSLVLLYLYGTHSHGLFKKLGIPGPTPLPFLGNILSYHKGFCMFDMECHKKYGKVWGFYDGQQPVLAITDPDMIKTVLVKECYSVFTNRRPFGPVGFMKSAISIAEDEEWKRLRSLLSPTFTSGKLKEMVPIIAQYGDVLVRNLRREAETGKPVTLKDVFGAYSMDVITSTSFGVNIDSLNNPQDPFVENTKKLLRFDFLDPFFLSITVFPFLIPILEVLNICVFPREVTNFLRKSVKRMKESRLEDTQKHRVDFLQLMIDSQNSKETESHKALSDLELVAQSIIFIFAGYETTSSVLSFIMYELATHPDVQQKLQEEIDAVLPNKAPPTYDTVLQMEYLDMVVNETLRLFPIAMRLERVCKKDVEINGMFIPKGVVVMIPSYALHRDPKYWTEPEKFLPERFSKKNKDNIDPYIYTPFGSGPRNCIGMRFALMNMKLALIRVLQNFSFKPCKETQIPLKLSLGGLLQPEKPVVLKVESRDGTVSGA

[12] = target: Voltage-gated inwardly rectifying potassium channel KCNH2 (Homo sapiens, UniProt Q12809); experiment: Displacement of Tracer Red from human ERG by fluorescence polarization assay
Sequence of Voltage-gated inwardly rectifying potassium channel KCNH2 (Q12809 whole entry): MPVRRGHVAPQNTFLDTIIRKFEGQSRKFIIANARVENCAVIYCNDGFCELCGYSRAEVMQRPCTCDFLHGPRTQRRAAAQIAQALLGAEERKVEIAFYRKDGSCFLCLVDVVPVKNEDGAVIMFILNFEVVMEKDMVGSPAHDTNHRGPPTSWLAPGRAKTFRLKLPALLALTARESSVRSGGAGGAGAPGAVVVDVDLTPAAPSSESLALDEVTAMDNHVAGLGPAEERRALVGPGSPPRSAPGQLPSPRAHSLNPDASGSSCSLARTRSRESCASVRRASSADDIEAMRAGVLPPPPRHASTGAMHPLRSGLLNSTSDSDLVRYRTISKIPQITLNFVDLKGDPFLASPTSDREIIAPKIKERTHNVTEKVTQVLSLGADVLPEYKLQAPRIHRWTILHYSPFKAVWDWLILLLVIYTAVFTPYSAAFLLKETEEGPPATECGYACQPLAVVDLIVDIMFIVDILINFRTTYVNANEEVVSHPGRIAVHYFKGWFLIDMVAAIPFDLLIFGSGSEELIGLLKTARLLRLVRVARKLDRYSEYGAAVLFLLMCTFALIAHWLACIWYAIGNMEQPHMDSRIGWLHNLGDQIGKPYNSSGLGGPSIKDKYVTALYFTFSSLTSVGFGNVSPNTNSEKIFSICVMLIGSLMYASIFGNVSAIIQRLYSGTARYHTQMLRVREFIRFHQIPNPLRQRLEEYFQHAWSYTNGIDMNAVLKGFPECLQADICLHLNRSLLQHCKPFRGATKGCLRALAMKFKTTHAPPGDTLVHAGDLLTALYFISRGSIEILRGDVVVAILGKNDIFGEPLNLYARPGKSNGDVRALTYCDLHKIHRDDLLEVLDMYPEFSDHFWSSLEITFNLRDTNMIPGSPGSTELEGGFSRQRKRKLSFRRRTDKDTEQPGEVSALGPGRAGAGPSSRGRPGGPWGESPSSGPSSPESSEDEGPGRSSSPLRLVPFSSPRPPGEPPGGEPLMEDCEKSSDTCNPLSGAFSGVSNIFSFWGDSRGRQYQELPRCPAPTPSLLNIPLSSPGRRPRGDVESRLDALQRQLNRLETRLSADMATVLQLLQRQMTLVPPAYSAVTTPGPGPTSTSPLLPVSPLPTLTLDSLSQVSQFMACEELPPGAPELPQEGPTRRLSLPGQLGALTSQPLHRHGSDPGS

[13] = Cytotoxicity against human A549 cells after 48 hrs by Celltiter-glo assay; assay type: cell-based
[14] = Mitochondrial toxicity in human 786-O cells measured after 6 hrs by MitoTracker Red chloromethyl-X-rosamine based assay; assay type: cell-based, 786-0
[15] = target: Cytochrome P450 2C19 (Homo sapiens, UniProt P33261); experiment: Inhibition of human CYP2C19 expressed in baculovirus infected insect cells using beetle D-luciferin as substrate preincubated for 30 mins followed by NADPH addition and measured after 30 mins by CYP450-Glo assay
Sequence of Cytochrome P450 2C19 (P33261 whole entry): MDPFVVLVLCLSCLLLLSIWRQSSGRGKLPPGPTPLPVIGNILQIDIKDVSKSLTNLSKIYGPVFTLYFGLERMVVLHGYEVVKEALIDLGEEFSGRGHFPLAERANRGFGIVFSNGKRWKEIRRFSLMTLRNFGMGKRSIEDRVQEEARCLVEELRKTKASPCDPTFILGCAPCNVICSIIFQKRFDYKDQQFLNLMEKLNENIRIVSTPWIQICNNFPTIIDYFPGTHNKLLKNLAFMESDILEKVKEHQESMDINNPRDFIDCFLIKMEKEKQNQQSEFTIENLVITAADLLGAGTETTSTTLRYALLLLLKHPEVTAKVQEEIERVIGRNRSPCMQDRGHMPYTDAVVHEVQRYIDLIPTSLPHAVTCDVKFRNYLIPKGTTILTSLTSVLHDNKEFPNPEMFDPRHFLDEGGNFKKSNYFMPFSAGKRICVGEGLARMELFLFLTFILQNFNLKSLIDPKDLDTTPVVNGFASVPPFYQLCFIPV

[16] = Selectivity ratio of IC50 for Leishmania major pteridine reductase 1 to IC50 for N-terminal His-tagged Trypanosoma brucei pteridine reductase 1
[17] = Cytotoxicity against human THP1 cells after 72 hrs by MTT assay; assay type: cell-based, THP-1; details: read-out: NOAEL
[18] = tested on: Trypanosoma brucei; experiment: Inhibition of N-terminal His-tagged Trypanosoma brucei pteridine reductase 1 at 50 uM using di-hydrobiopterine as substrate measured at 1 min interval for 50 mins in presence of NADPH relative to control; in short: as §1

SMILES | pIC50 [1] | growth inhibition (GI) [2] | pIC50 [3] | inhibition at 50 µM [4] [%] | pIC50 [5] | GI50 [6] [µM] | pIC50 [7] | pIC50 [8] | inhibition [9] [%] | inhibition at 10 µM [10] [%] | pIC50 [11] | pIC50 [12] | GI50 at 48 h [13] [µM] | IC50 at 6 h [14] [µM] | pIC50 [15] | Ratio IC50 [16] | MNTC at 72 h [17] [µM] | inhibition [18] [%] | growth inhibition (GI) [4] | inhibition at 10 µM ([2]; Leishmania infantum, THP-1, 72 h, read-out: GI) [%]
Nc1nc2ccc(C(=O)NCc3ccccc3[N+](=O)[O-])cc2s1 | 5.19 | Non-Toxic | < 4.60 | 19 | 5.45 | > 25 | < 4.60 | < 4.60 | > 60 | 18 | > 5.00 | < 4.60 | > 25 | < 10 | < 4.60 | 2 to 100 | > 25 | > 60 |  | 
COC(=O)c1ccc(COc2ccc3nc(N)sc3c2)cc1 | 5.77 | Non-Toxic | < 4.60 | 8.79 | 4.18 | > 25 | < 4.60 | < 4.60 | > 60 | 22 | 4.60 to 5.00 | 4.60 to 5.00 | > 25 | > 25 | > 5.00 | 2 to 100 | 10 to 25 | > 60 |  | 
COC(=O)c1ccc(CNC(=O)c2ccc3nc(N)sc3c2)cc1 | 4.78 | Non-Toxic | 4.60 to 5.00 |  | 4.44 | > 25 | < 4.60 | < 4.60 | > 60 | 16 | < 4.60 | < 4.60 | > 25 | > 25 | < 4.60 | 2 to 100 | > 25 | > 60 | Non-Toxic | 
Nc1nc2ccc(SCc3ccccc3)cc2s1 | 5.72 | Non-Toxic | < 4.60 |  | 4.09 | > 25 | > 5.00 | > 5.00 | > 60 | 14 | 4.60 to 5.00 | < 4.60 | > 25 | > 25 | > 5.00 | 2 to 100 | 10 to 25 | > 60 | Non-Toxic | 
Nc1nc2c(C(=O)N(Cc3ccccc3)Cc3ccc(Cl)c(Cl)c3)cc(O)c(O)c2s1 | 4.94 | Non-Toxic | > 5.00 |  | 4.82 | 10 to 25 | > 5.00 | > 5.00 | > 60 | 25 | > 5.00 | > 5.00 | > 25 | > 25 | 4.60 to 5.00 | 2 to 100 | 10 to 25 | > 60 | Non-Toxic | 
Nc1nc2ccc(C(=O)NC(c3ccccc3)c3ccccc3)cc2s1 | 4.73 |  | > 5.00 | 37.8 | 4.05 | > 25 | > 5.00 | < 4.60 | > 60 | 10 | > 5.00 | < 4.60 | > 25 | > 25 | > 5.00 | 2 to 100 | > 25 | > 60 |  | 15
